In general, IC50 refers to the concentration needed to halve the response being measured. High values mean a need for much substance, low ones inhibition by little substance.

The results in this text go back to ChEMBL document CHEMBL1130173, “A model for binding of structurally diverse natural product inhibitors of protein phosphatases PP1 and PP2A” (J Med Chem, 1997).

Structures are written as SMILES. *1 amine or outer side, *2 acyl side, *3 side chain or, on linkers, in order; H or OH if unused. Where a SMILES comes first, the peptide text is derived from it. Bridges are numbered along the chain shown (N, C = ends). [ ]: non-standard residue; d: D form. Adda = CO[C@@H](Cc1ccccc1)[C@@H](C)/C=C(C)/C=C/[C@H](N[*:1])[C@H](C)C(=O)[*:2]; dAsp(3S-Me) = C[C@H](C(=O)[*:3])[C@@H](N[*:1])C(=O)[*:2]; d(γGlu) = O=C(O)[C@@H](CCC(=O)[*:2])N[*:1]; NMeDha = C=C(NC)C(=O)O

The target in test [1] is T1, Serine-threonine protein phosphatase 2A regulatory subunit (Gallus gallus, UniProt Q8AWE3).
T1 sequence (Q8AWE3 whole entry): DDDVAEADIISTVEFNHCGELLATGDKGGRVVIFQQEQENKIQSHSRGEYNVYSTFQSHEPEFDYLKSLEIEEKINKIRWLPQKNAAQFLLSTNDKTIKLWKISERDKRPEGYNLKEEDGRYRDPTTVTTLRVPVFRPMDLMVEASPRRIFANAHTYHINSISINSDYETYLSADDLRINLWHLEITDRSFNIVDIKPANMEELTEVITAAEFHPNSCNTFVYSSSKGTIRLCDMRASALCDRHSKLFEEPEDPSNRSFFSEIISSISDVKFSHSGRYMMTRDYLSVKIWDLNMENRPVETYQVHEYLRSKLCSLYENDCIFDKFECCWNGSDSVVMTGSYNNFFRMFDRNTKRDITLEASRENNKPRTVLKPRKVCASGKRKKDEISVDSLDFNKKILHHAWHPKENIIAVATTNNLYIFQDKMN
Nature of the test: Inhibition activity against protein phosphatase 2A (PP2A), activity taken from literature.

For test [2], the target named is T1, Serine-threonine protein phosphatase 2A regulatory subunit. Kind of test: Observed inhibition activity against protein phosphatase 2A (PP2A).
For test [3] the target is unchanged. Nature of the test: (§1) Observed inhibition activity of the compounds against protein phosphatases 2A (PP2A). In a few lines:
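Commercial PP2A (e.g. 3 mU) in MOPS/2-mercaptoethanol/MgCl2/albumin dilution buffer. Preincubated 10 min with inhibitor at pH 8.0 Tris-HCl. Reaction started with KR-pT-IRR phosphopeptide (0.2 mM stock), 60 min at 22 °C. Released phosphate measured by malachite green at 650 nm after 20 min development; IC50 from inhibition curves.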

Test [4] deals with T2, Serine/threonine-protein phosphatase 2A 55 kDa regulatory subunit B alpha isoform (Homo sapiens, UniProt P63151).
T2 sequence (P63151 whole entry): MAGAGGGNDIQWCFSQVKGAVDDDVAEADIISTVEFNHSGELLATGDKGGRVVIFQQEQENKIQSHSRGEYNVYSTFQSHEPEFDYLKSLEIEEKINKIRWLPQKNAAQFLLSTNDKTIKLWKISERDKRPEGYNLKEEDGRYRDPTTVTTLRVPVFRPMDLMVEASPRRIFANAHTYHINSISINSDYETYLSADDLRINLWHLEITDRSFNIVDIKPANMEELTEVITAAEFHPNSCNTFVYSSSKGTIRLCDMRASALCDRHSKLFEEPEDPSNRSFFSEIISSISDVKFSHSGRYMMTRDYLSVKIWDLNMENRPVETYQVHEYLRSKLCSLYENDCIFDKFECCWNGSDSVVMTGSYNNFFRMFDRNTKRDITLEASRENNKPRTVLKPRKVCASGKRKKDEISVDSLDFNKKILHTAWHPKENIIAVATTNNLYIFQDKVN
The test is described as §1.

With `CC=C1C(=O)N[C@@H](C(=O)O)[C@H](C)C(=O)N[C@@H](CCCNC(=N)N)C(=O)N[C@@H](/C=C/C(C)=C/[C@H](C)[C@H](Cc2ccccc2)OC)[C@H](C)C(=O)N[C@@H](C(=O)O)CCC(=O)N1C`, the half-inhibitory concentration (IC50) in test [1] turned out to be 1 nM; in test [2] it was 0.2 nM.

On to `COC([C@H](OC(=O)C[C@@H](O)C1=C(C)C(=O)OC1=O)C(C)C)[C@H](O)CC(=O)[C@@H](C)[C@@H](O)CC[C@@H](C)[C@@H]1O[C@]2(CC[C@@H](C)[C@H](CC[C@H](C)C(C)=O)O2)CC[C@@H]1C` (single isomer, unassigned) [TAUTOMYCIN], for which the IC50 in test [3] turned out to be 10 nM. That is a double-digit nanomolar value.

In the case of `COC[C@@H]([C@H](O)[C@H](O)C(=O)NCC[C@H](C)c1nc(/C=C/C[C@@H]2O[C@]3(C[C@@H](O)[C@@H]2C)O[C@H]([C@H](C[C@H](O)[C@H](C)[C@H](O)[C@H](C)/C=C(C)/C(C)=C/C=C/C(C)=C\C#N)OC)[C@H](OP(=O)(O)O)C3(C)C)co1)N(C)C` [CALYCULIN A], the IC50 in test [3] was 7.3 nM.

Turning to `COC[C@@H]([C@H](O)[C@H](O)C(=O)N[C@H](C)C[C@H](C)c1nc(/C=C/C[C@@H]2O[C@]3(C[C@@H](O)[C@@H]2C)O[C@H]([C@H](C[C@H](O)[C@H](C)[C@H](O)[C@H](C)/C=C(C)/C(C)=C/C=C/C(C)=C\C#N)OC)[C@H](OP(=O)(O)O)C3(C)C)co1)N(C)C` [CALYCULIN], in test [3], the IC50 was found to be 9.71 nM. The IC50 values of the last two compounds are within 1.5-fold of each other.

Turning to `C=C1C(=O)N[C@H](C)C(=O)N[C@@H](CC(C)C)C(=O)N[C@@H](C(=O)O)[C@H](C)C(=O)N[C@@H](CCCNC(=N)N)C(=O)N[C@@H](/C=C/C(C)=C/[C@H](C)[C@H](Cc2ccccc2)OC)[C@H](C)C(=O)N[C@@H](C(=O)O)CCC(=O)N1C` [MICROCYSTIN-LR] (R[Adda][d(γGlu)][NMeDha][dA]L[dAsp(3S-Me)]-OH; lactam N-7), the IC50 in test [4] was 0.065 nM.

Turning to `C=C1[C@@H](O)[C@@H]2O[C@]3(CC[C@H](/C=C/[C@@H](C)[C@@H]4CC(C)=C[C@@]5(O[C@H](C[C@@](C)(O)C(=O)O)CC[C@H]5O)O4)O3)CC[C@H]2O[C@@H]1[C@@H](O)C[C@H](C)[C@H]1O[C@@]2(CCCCO2)CC[C@H]1C` [OKADAIC ACID], the values for the IC50 in test [1] and in test [2] were 1 nM and 0.45 nM, respectively.
